# Assay outcomes deposited in PubChem by Johns Hopkins Ion Channel Center.
# KCNK9 block = blocks the human KCNK9 two-pore domain potassium channel | HEK293 KCNK9, FluxOR thallium flux fluorescence; stronger effect = lower value | Q9NPC2 | 310,000 compounds, 1.2% hits | AID 488922 | B-score at 10 µM;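 active means ratio B-score over 3 SD below the library mean, with starting fluorescence within 5 SD of its mean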;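 further: negative B-score means less thallium flux so channel inhibition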
# KCNK3 block = human KCNK3 channel inhibition, primary screen; AID 602410; 340,000 compounds, 0.84% hits; B-score at 10 µM; CHO-KCNK3 thallium flux, FluxOR fluorescence; stronger effect = lower value;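 active means B-score under library mean minus 4 SD, starting fluorescence ratio at most library mean plus 5 SD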;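 further: more negative B-score means stronger inhibition of thallium flux through KCNK3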
# KCNQ1 inh = inhibitors of human KCNQ1 potassium channel. P51787. CHO-K1 KCNQ1, FluxOR thallium flux fluorescence; stronger effect = higher value. B-score at 10 µM. 310,000 compounds, 1.3% hits. AID 2642;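 active means compounds whose thallium flux B-score, printed positive for inhibition, exceeds three library SD while starting fluorescence stays within three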;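 further: channel opened by potassium depolarization with thallium stimulus after 20 min compound exposure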
# hERG rescue = compounds protecting human hERG from proarrhythmic drug block; activation (rescue from dofetilide block), less the hit threshold, % at 10 µM; CHO-hERG, FluxOR thallium flux, dofetilide IC70 present; 310,000 compounds, 0.51% hits; Q12809;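 active means activation above the mean of controls blocked by dofetilide plus 5 SD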;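 further: thallium influx through hERG after potassium depolarization seen as dye fluorescence rise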
# Target sequence (Q12809 whole entry, looked up): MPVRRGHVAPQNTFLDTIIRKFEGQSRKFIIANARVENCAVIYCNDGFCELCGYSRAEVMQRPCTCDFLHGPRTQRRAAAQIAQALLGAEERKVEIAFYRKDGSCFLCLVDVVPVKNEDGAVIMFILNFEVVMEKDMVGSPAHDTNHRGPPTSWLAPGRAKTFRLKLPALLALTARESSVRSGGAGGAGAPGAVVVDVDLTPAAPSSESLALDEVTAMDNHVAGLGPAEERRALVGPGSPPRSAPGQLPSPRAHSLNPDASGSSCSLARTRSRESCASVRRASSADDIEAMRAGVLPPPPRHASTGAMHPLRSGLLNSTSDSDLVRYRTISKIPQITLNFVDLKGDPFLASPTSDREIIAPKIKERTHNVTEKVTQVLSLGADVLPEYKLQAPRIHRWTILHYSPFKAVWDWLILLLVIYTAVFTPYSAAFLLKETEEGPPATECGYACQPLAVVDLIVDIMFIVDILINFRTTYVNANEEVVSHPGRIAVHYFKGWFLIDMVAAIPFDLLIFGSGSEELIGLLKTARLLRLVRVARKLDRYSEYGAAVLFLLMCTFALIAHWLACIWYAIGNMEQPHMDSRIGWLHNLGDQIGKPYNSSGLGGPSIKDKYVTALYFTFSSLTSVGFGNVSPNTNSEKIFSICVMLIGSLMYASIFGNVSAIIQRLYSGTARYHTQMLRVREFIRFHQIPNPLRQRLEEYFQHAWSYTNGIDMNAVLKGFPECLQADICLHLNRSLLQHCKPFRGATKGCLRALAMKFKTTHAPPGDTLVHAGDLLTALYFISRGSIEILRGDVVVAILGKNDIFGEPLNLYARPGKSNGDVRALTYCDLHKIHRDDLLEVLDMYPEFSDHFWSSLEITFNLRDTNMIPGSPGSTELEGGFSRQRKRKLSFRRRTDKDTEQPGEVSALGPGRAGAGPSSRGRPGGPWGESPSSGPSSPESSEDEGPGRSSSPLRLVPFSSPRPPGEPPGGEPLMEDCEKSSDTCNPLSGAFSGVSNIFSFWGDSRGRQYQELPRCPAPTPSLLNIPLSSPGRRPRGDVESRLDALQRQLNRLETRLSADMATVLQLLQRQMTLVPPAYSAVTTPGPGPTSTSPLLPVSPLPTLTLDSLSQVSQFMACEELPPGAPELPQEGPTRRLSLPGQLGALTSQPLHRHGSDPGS
# KCNQ1 pot = human KCNQ1 channel potentiation or activation; P51787; B-score at 10 µM; CHO-K1 KCNQ1, thallium flux FluxOR fluorescence; stronger effect = higher value; AID 2648; 310,000 compounds, 0.35% hits;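 active means fluorescence ratio B-score, a plate-corrected score, at least three library SD, with initial intensity B-score within 5 SD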
#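 System: Stable KCNQ1 CHO-K1 line | Incubation: 90 min dye loading and 20 min compound exposure, both at room temperature | Measure: Ratio B score | Medium: Assay buffer for compound exposure, DMSO matched across wells | Compound dosing: Single-concentration screen | Probe or stimulus: K+/Tl+ depolarizing stimulus | Measured by: Kinetic FluxOR fluorescence, 10 s baseline plus 110 s post-stimulus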
# Kir21 block = inhibitors of mouse Kir2.1 inward-rectifier potassium channel | HEK293-Kir2.1, FluxOR thallium flux fluorescence; stronger effect = lower value | B-score at 10 µM | AID 1672 | 310,000 compounds, 0.85% hits;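 active means fluorescence ratio B-score at or below minus 3 SD of library scores, with starting-brightness B-score within 2 SD, cut at about -4.2 in these data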;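 further: channel flux triggered by added potassium and thallium sulfate stimulus; B-score of peak minus minimum fluorescence over baseline after thallium stimulus; more negative B-score means stronger Kir2.1 block with less thallium influx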
# Starred values were filed as active, the others as inactive; i = inactive; x = no result given. Shown are actives, neighbours in structure and some others; about 3.7% of the full set was active somewhere.
SMILES,KCNK9 block,KCNK3 block,KCNQ1 inh,hERG rescue,KCNQ1 pot,Kir21 block
CCCN(CC(=O)Nc1ccc(F)c(F)c1F)C(=O)c1cc([N+](=O)[O-])ccc1N1CCOCC1,i,i,i,-17.4,i,0.08
Cc1ccc(Cl)cc1-n1c(SCC(=O)NCCC2=CCCCC2)nc2n[nH]c(C)c2c1=N,-7.23*,i,i,-12.3,i,0.15
COc1cc(/C=C2\SC(=S)NC2=O)ccc1OS(=O)(=O)c1ccccc1,i,x,i,-12.1,26*,0.04
O=C(Nc1ccc2c(c1)OCO2)c1noc2c1CCCC2,i,i,i,-2.2,i,-0.02
COc1ccc(C(=O)c2cnc3cc4c(cc3c2C)OCO4)cc1,-6.95*,i,i,-8.7,i,-1.4
COc1ccc(NC(=O)/C(=C/c2ccc(OC(C)=O)c(OC)c2)NC(C)=O)cc1,i,i,i,-2.8,88*,0.77
C=CCN(C(=O)c1csnn1)C(C(=O)NCc1ccc(F)cc1)c1sccc1C (stereo not drawn),i,i,i,-14.2,i,1.68
CN(C)CCC(=O)N1c2ccccc2Sc2ccc(C(F)(F)F)cc21,i,i,i,-14.0,i,-0.69
COc1ccc(S(=O)(=O)N2CCCC2C(=O)Nc2nnc(-c3cccnc3)s2)cc1 (stereo not drawn),i,i,i,7.5*,i,0.57
CN1CCC(Oc2ccc(Sc3ccccc3)cc2)CC1,i,i,i,-12.9,i,-7.45*
COc1cc(/C=C(/C#N)C(=O)NCc2ccccc2)cc(OC)c1OC,i,i,i,-7.7,i,0.12
CN(c1ccc(C(=O)Nc2cccc(O)c2)cc1)S(=O)(=O)c1ccccc1,i,i,i,-23.0,i,-4.77*
O=C1Nc2cc(C(=O)NCCN3CCCCCC3)ccc2S/C1=C\c1ccccc1,i,i,i,-28.2,i,-4.93*
CCN(CC)CCNC(=O)c1cc(-c2cccnc2)nc2ccc(S(=O)(=O)N3CCC(C)CC3)cc12,i,i,i,-7.1,i,-5.69*
COC(=O)c1ccc(CSc2nc3ccccc3c(=O)n2CC(C)C)o1,-7.3*,i,i,-11.3,i,-1.19
COc1cc(/C=C(/C#N)C(=O)Nc2ccccc2)c(Br)cc1OCc1ccc(C(=O)O)cc1,i,i,i,-32.6,i,-1.15
O=C(Nc1cccc(S(=O)(=O)Nc2ccc(Cl)cc2)c1)c1ccccn1,x,i,x,x,x,x
CC(C)[C@H](NC(=O)c1ccccc1)C(=O)Nc1ccc2c(c1)OCO2,x,i,x,x,x,x
OC(CNCc1ccccc1)c1ccccc1 (stereo not drawn),i,i,i,-6.9,i,-0.22
COc1ccc(CNCC(O)(c2ccccc2)c2ccc(F)cc2)cc1 (stereo not drawn),i,i,i,-11.5,i,-7.05*
O=C(NC(=S)N1CCN(C/C=C/c2ccccc2)CC1)c1ccc(F)cc1,i,i,i,0.6,8*,-0.27
CN(C(=O)/C(N=Nc1cccc(C(F)(F)F)c1)=C(\O)C(F)(F)F)c1ccccc1,i,i,6*,-23.7,i,-0.42
Oc1c(Br)cc(Br)cc1C=Nc1ccc2[nH]ncc2c1,-7.69*,i,i,5.4*,10*,-3.47
Cc1ccc(-n2ncc(Cl)c2C(=O)NC2CC2)cc1,i,i,i,-4.0,i,1.56
NC(=O)c1cccc(N=Cc2cc(Cl)cc(Cl)c2O)c1,i,i,i,6.5*,10*,0.09
SMILES,KCNK9 block,KCNK3 block,KCNQ1 inh,hERG rescue,KCNQ1 pot,Kir21 block
Cc1ccc2nc(/C(C#N)=C\c3ccc(N4CCOCC4)o3)[nH]c2c1,i,i,6*,-8.1,i,-4.49
COc1ccc(/C=C2\SC(=S)N(CCC(=O)NCCCn3ccnc3)C2=O)cc1,i,i,i,-12.8,i,0.48
O=C(NCc1ccco1)c1ccc(Cl)c(S(=O)(=O)N2CCCC2)c1,x,i,x,x,x,x
COC(=O)c1c(NC(=O)CSc2nnnn2-c2ccc3c(c2)OCO3)sc(C)c1C,-6.89*,i,i,2.8,i,0.58
O=C(NC1CC1)C1=C[C@H](c2csc3ccccc23)C[C@H](OCc2ccc(CO)cc2)O1,i,i,i,-9.9,i,-1.11
Cc1ccc(NC(=O)CCc2nc3ccccc3c(=O)[nH]2)cc1S(=O)(=O)N1CCOCC1,i,i,i,-12.2,i,0.39
COc1cccc(NC(=O)CSc2nc3c(sc4ccccc43)c(=O)n2CCCN2CCCC2)c1,i,i,i,-14.2,i,-5.68*
CC(C)(C)[C@H]1C=C(C(=O)NC2CC2)O[C@@H](OCc2ccc(CO)cc2)C1,i,i,i,-2.9,i,0.66
CCC(CCC(=O)Nc1ccc(S(N)(=O)=O)cc1)C(=O)O (stereo not drawn),i,i,i,5.1*,i,-0.89
Cc1ccc(NC(=O)c2ccc3c(c2)CCN3S(C)(=O)=O)c(C)c1,i,i,i,5.3*,i,-0.6
COc1ccc(NC(=O)C(=O)NNC(=O)COc2ccc(OC)cc2)cc1,i,i,i,7.8*,i,0.74
CC(C)(C)c1csc(N/N=C/c2ccc(O)cc2)n1,i,i,i,-4.6,i,0.18
O=C(COC(=O)C1(c2cccc(F)c2)CCCC1)NCc1cccs1,i,i,i,-22.1,i,-5.27*
Cc1ccc(C(=O)Oc2ccc3ccc(=O)oc3c2)cc1,i,i,i,-4.2,i,-2.36
Cc1ccccc1NC(=O)c1cc(C(=O)c2cc(Cl)ccc2O)cn(-c2ccccc2C)c1=O,i,i,9*,-7.2,i,0.44
COc1cc(/C=C2/SC(=S)NC2=O)ccc1OS(=O)(=O)c1ccc(C)cc1,i,i,i,-11.5,48*,-1.88
CC(C)OC(=O)C(C)(C)Oc1ccc(C(=O)c2ccc(Cl)cc2)cc1,i,i,i,-9.6,i,-0.17
CC(C)CN(CC(C)C)S(=O)(=O)c1cc([N+](=O)[O-])ccc1N1CCCCCC1,i,i,7*,-0.2,i,-2.22
CCOc1cc(/C=C2\C(=O)N(c3cccc(C(F)(F)F)c3)C(=O)c3ccccc32)ccc1O,i,i,i,-5.4,i,0.41
COc1cc(/C=C2/C(=O)N(c3cccc(Br)c3)N=C2C)cc(OC)c1O,i,i,8*,-7.8,i,1.34
CCCCOc1ccc(-c2nc(/C=N/c3nccs3)c(O)o2)cc1,i,i,i,1.3,i,0.66
COc1ccc(C=Nc2ccc3[nH]ncc3c2)c(O)c1,i,i,i,-7.9,i,-0.99
CC(C)Cc1nnc(NC(=O)CCC(=O)N2CCN(Cc3ccccc3)CC2)s1,i,i,i,-3.9,i,1.07
